Bioassay records as filed in PubChem BioAssay.
APJ ag – activates the human apelin receptor APJ | P35414 | CHO-K1 APJ PathHunter beta-arrestin, luminescence; 0% DMSO wells, 100% apelin | activation, % at 20 µM | 330,000 compounds, 0.11% hits | AID 2520;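 active = activation more than six SD over the plate average, tested at 20 µM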;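 also: 0% = DMSO alone and 100% = apelin-13 at 10 nM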
Target sequence (P35414 whole entry, looked up): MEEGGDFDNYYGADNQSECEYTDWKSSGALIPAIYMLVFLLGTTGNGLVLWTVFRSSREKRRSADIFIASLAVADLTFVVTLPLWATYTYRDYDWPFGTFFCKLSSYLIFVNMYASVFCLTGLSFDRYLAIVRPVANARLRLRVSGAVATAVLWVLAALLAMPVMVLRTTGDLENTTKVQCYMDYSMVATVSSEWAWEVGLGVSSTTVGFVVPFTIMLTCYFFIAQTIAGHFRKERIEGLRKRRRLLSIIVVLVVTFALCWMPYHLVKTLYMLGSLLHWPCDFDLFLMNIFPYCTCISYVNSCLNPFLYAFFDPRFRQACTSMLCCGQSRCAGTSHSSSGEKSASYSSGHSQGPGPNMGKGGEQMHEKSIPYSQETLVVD
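Assay system: engineered CHO-K1 APJ arrestin reporter cells; Amount: 1000 CHO-K1 reporter cells seeded per well; Dosing: one dose, 20 µM compound, 1% DMSO; Times: compound stimulation 90 min at 25 °C, detection 60 min; Measured by: luminescent beta-gal fragment complementation, chemiluminescent substrate; Read-out: APJ–arrestin association signal; Controls: DMSO vs Apelin-13 10 nM.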
CCR6 antagonist – CCR6 (human) receptor antagonism. inhibition, % at 20 µM. CHO-K1 CCR6 PathHunter beta-arrestin, luminescence, CCL20-stimulated. 340,000 compounds, 0.49% hits;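 active = compounds whose inhibition of the agonist-driven luminescence signal at 20 µM reaches about 50%, limit read from the data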;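 also: cells stimulated with CCL20 at 14 nM final; plate controls were DMSO with CCL20 for no effect and DMSO without agonist for full effect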
APJ antagonist – APJ receptor antagonism | CHO-K1 APJ beta-arrestin complementation, luminescence | inhibition, % at 20 µM | 330,000 compounds, 0.32% hits | P35414;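 active = inhibition above about 40% at 20 µM, limit read from the data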;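 also: cells challenged with 10 nM apelin-13 agonist together with compound; plate controls were apelin-13 plus DMSO wells for no effect and DMSO wells lacking apelin-13 for full effect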
CXCR6 block – CXCR6 (human) receptor inhibition | O00574 | CHO-K1 PathHunter CXCR6 beta-arrestin, luminescence | inhibition, % at 20 µM | 360,000 compounds, 0.36% hits | AID 602244; in the data active = inhibition above about 34%, passing the limit was not always enough;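 also: antagonist mode with CXCL16 agonist at 10 nM final; 0% = 10 nM CXCL16 with DMSO and 100% = unstimulated wells without agonist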
Target sequence (O00574 whole entry, looked up): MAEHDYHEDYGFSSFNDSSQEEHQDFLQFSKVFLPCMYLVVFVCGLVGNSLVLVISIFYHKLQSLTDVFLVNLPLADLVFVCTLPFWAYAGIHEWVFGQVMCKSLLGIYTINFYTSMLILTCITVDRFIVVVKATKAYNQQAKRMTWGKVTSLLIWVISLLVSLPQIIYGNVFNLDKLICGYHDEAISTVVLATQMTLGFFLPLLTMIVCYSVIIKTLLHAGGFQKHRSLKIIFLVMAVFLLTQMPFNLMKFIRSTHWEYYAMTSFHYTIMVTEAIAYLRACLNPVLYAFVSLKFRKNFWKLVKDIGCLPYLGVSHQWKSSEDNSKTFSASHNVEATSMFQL
EBI2 block – EBI2 (human) antagonism. P32249. EBI2 beta-arrestin recruitment, luminescence, 7a,25-OHC stimulated. inhibition, % at 5 µM. 360,000 compounds, 0.81% hits. AID 651636; in the data active = inhibition above about 38%;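 also: enzyme fragment complementation signal reports receptor beta-arrestin coupling in cells; 0% = agonist plus DMSO wells and 100% = wells without agonist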
iPSC survival up – increases survival of single human iPS cells | AID 602274 | 360,000 compounds, 0.044% hits | hiPSC single-cell survival, ATPlite luminescence; 100% = ROCK inhibitor wells, 0% = DMSO | survival enhancement, % at 20 µM; in the data active = survival enhancement above about 18%;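 also: cells exposed to compounds for 16 hours before the ATP read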
APJ antag confirm – APJ receptor antagonism confirmation; shares compounds with APJ antagonist; APJ beta-arrestin recruitment, luminescence, antagonist mode; inhibition, % at 20 µM; 950 compounds, 66% hits; AID 2766; in the data active = inhibition above about 50%
* = called active by the depositor; . = not tested or not shown. Only some compounds are listed: those with a hit (about 1.5% of all), similar ones and a draw of the others.

SMILES	APJ ag	CCR6 antagonist	APJ antagonist	CXCR6 block	EBI2 block	iPSC survival up	APJ antag confirm
COc1cccc(-n2cnnc2SCC(=O)NC2CC2)c1	-3.7	3.9	-6.0	3.6	-16.8	-0.3	.
CN(C)CCN(Cc1ccco1)C(=O)c1cc2c(Cl)nc3ccccc3c2s1	-2.8	31.1	41.0*	3.4	4.1	-3.8	69.1*
CC(OC(=O)CCN1C(=O)C2CC=CCC2C1=O)C(=O)Nc1ccc(F)cc1 (stereo not drawn)	.	3.5	.	0.2	3.4	0.5	.
Oc1ccc(N=Nc2ccc3c(c2)OCCO3)c2cccnc12	-9.9	50.9*	52.2*	35.8	9.8	-0.5	71.4*
CCOc1cc(/C=C2\NC(=O)NC2=O)cc([N+](=O)[O-])c1O	-4.3	36.1	43.3*	22.4	8.3	-0.6	34.7
Cc1ccc(-c2cnc3c(c2)C(=O)N([C@H](C)CO)C[C@@H](C)[C@@H](CN(C)C(=O)Cc2ccccc2)O3)cc1	.	.	.	-4.3	2.8	3.3	.
N#C/C(=C/c1ccc(-c2ccc(S(N)(=O)=O)cc2)o1)C(=O)Nc1ccccc1	8.4	-0.6	-47.2	6.3	-22.8	2.6	.
COc1ccc(Cl)cc1NC(=O)Cn1c(C)csc1=O	-5.8	4.7	-0.2	5.3	1.0	0.3	.
CCC1(c2ccccc2)NC(=O)N(CC(=O)Nc2ccc(S(=O)(=O)Nc3ncccn3)cc2)C1=O (stereo not drawn)	1.5	11.0	15.8	-5.4	-2.9	0.6	.
Cc1ccc(S(=O)(=O)Nc2nc3ccccc3nc2Nc2cccc(S(=O)(=O)N3CCCC3)c2)cc1	-0.6	2.4	73.7*	6.7	-17.6	-0.5	1.0
N#Cc1cc(-c2ccccc2)cn(Cc2c(Cl)cccc2Cl)c1=O	-2.6	0.9	1.3	2.3	35.6	-3.0	.
CC1(C)CC2(CC(c3ccccc3F)c3cc(Cl)c(O)cc3O2)NC(=S)N1 (stereo not drawn)	-4.8	-1.0	48.1*	12.7	-5.3	-1.8	112.4*
COC(=O)c1ccc(N/N=C/c2cc([N+](=O)[O-])cc(OC)c2O)cc1	-8.1	57.4*	59.3*	41.6*	13.4	2.3	85.0*
CCCOc1ccc(C(=O)NNC(=S)NC(C)=O)cc1	-6.2	47.2	10.4	23.2	4.4	-1.1	.
Nc1c(N2CCN(c3ccccc3)CC2)c2ccccc2oc1=O	-9.0	60.3*	46.3*	29.7	12.0	-1.1	56.6*
Cc1ccc(-c2cc3c(nn2)-c2ccccc2C3=O)cc1	-12.9	46.4	43.3*	9.4	59.6*	-0.6	147.0*
COc1cc(/C=C(\C#N)C(=O)c2c[nH]c3ccccc23)cc(OC)c1O	-5.1	57.5*	40.4*	45.7*	10.0	-0.1	79.2*
CCOc1ccc(N=Nc2c(=O)[nH]n3c(=O)cc(C)[nH]c23)cc1	-6.6	48.4	46.6*	15.9	6.9	-0.6	48.9
O=C(c1ccccc1)c1cccn1CC(=O)N1CCc2ccccc2C1	-6.3	50.8*	49.8*	47.6*	12.4	0.0	94.1*
CN(C(=O)CSc1nc(-c2cccs2)nc2ccccc12)C1CCS(=O)(=O)C1 (stereo not drawn)	2.2	3.3	8.4	-1.8	1.1	2.6	.
COc1ccc(C)cc1NC(=O)COC(=O)C1CC1	6.7	5.0	40.9*	-1.6	-0.6	-2.1	12.6
CC(C)(C)C(=O)NC(=S)NNC(=O)c1ccc(-c2ccccc2)cc1	-8.6	101.9*	66.3*	84.0*	17.6	-0.7	111.9*
CCCCCc1ccc(-c2cn(Cc3ccc(C(=O)c4ccccc4)cc3)nn2)cc1	-0.1	-2.9	-5.3	-4.3	-9.6	0.5	.
COc1ccc([C@H]2CC(=O)C=C(c3cccc(Cl)c3)C2)cc1	-3.8	17.2	5.1	-2.0	42.3	3.0	.
COC(=O)c1cc(N=Nc2sc(N)nc2C)cc(C(=O)OC)c1	-4.2	27.6	45.2*	7.5	10.6	-0.9	26.6
SMILES	APJ ag	CCR6 antagonist	APJ antagonist	CXCR6 block	EBI2 block	iPSC survival up	APJ antag confirm
NC(=O)C1CCN(C(=O)c2ccc3nc(-c4ccccc4)c(-c4ccccc4)nc3c2)CC1	-0.2	13.3	-0.8	11.0	8.9	-0.1	.
CC1(C)Cc2c(c(N3CCOCC3)nc3sc4c(NN)ncnc4c23)CS1	-15.7	56.0*	59.5*	14.2	16.0	-3.5	89.4*
COc1cc(C(=O)N/N=C(\c2ccccc2)c2ccccn2)cc(OC)c1OC	0.2	90.0*	43.2*	63.4*	16.7	-1.5	73.0*
Cc1ccc(SSc2cc(C)ccc2N)c(N)c1	-12.1	14.9	44.6*	3.2	26.8	-1.9	127.1*
CCOC(=O)/C=C/S(=O)(=O)c1ccc(NC(C)=O)cc1	0.2	48.4	44.1*	34.0	-7.1	-5.7	83.2*
Cc1c(NC(=O)CSCc2ccco2)c(=O)n(-c2ccccc2)n1C	1.5	7.5	-23.8	2.7	0.5	-0.5	.
O=C(NCc1ccc(F)cc1)C1CCN(S(=O)(=O)N2CCC3(CC2)OCCO3)CC1	-0.6	-12.7	-14.3	-7.0	5.6	0.3	.
COc1ccc(C(=O)/C(C#N)=N/Nc2ccccc2[N+](=O)[O-])cc1	-2.0	41.8	32.3	33.7	2.7	3.6	.
CCOc1ccc(S(=O)(=O)N(CC(=O)Nc2cccnc2)c2ccc(F)cc2)cc1	2.6	5.6	-3.0	-3.6	10.1	-0.3	.
CN(C)S(=O)(=O)c1ccc2c(c1)/C(=C/c1cc3c([nH]1)CCCC3)C(=O)N2	-5.5	21.5	40.1*	12.6	49.5*	-3.7	22.8
O=C1OC=NC1=Cc1ccccc1	.	15.9	.	-5.0	-1.0	1.5	.
c1ccc(NCc2nnc3n2CCCCC3)cc1	-5.5	7.8	9.8	-9.8	4.8	0.7	.
CCCCNC(=S)NNC(=O)CCn1nc(C)c(Br)c1C	-15.4	40.6	64.3*	27.7	19.8	0.3	124.8*
Cc1ccc(CNC(=O)C2CCN(S(=O)(=O)N3CCCCC3)CC2)cc1	0.1	5.8	17.9	-0.5	32.2	-0.9	.
COc1ccc(CNc2oc(COc3ccccc3Cl)nc2C#N)cc1	-3.4	5.4	3.8	5.6	35.0	0.1	.
COc1ccc(S(=O)(=O)Cc2ccc(C(=O)NCc3ccccc3OC)o2)cc1	3.1	16.8	44.6*	1.8	28.6	-0.2	3.7
CN1C(=O)/C(=C/c2cc(N=Nc3ccccc3)ccc2O)SC1=S	-15.1	73.5*	60.1*	51.4*	47.0*	-0.3	105.2*
Cc1cc(C)cc(N(CC(=O)NCCSc2ccccn2)S(=O)(=O)c2ccccc2)c1	-1.2	11.8	42.8*	-3.0	-8.8	3.4	-19.1
NC(=O)c1ccccc1OCC(=O)N1CCC(Cc2ccccc2)CC1	-0.6	8.2	42.9*	-0.6	-6.5	-4.0	-31.9
